Measured values: ChEMBL document CHEMBL3351585, “Design, synthesis and biological evaluation of novel peptides with anti-cancer and drug resistance-reversing activities” (Eur J Med Chem, 2015)
The source made the active and inactive calls. The rule behind the calls is not given here.

Legend:
[1] = Retention time of the compound by UPLC method; type: physicochemical
MCF7 [2] = assay: Anticancer activity against human MCF7 cells after 48 hrs by MTT assay; type: functional, cell-based; settings: MCF7, 48 h
Summary of the method: (§1)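 Cells grown in RPMI1640 with 10% heat-inactivated FBS and 1% penicillin-streptomycin at 37 °C, 5% CO2. Log-phase cells were seeded at 5 × 10^3/well 24 h before treatment, exposed to a range of peptide concentrations for 48 h, then given MTT for 4 h. Formazan was dissolved in DMSO and A490 read. Survival was computed relative to untreated wells, and IC50 taken from the survival curve.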

K562 = assay: Anticancer activity against human K562 cells after 48 hrs by MTT assay; type: functional, cell-based; settings: K562, 48 h; summary of the method: as §1
[3] = Cytotoxicity against human GES-1 cells after 48 hrs by MTT assay; type: cell-based; settings: GES1, 48 h; summary of the method: as §1
[4] = Toxicity in rabbit erythrocytes assessed as induction of hemolysis at 160 uM incubated for 1 hr by microplate reader assay; type: cell-based, Oryctolagus cuniculus; settings: erythrocyte
Summary of the method: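 Rabbit red blood cells in PBS were mixed 1:1 by volume with peptide solution and incubated 1 h at 37 °C, then spun at 1000 g for 5 min. Hemoglobin in the supernatant was read at 540 nm. PBS defined 0% hemolysis and 0.1% Triton X-100 defined 100%.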

MCF7 [5] = assay: Induction of cytochrome c release in human MCF7 cells incubated for 2 hrs by ELISA method (reference value: 364.2 +/- 20.5 ng); type: functional
MCF7 [6] = assay: Induction of cytochrome c release in extracellular region of human MCF7 cells incubated for 2 hrs by ELISA method (reference value: 15.7 +/- 0.77 ng); type: functional
MCF7 [7] = assay: Induction of cytochrome c release in cytoplasm of human MCF7 cells incubated for 2 hrs by ELISA method (reference value: 44.1 +/- 2.7 ng); type: functional
MCF7 [8] = assay: Induction of cytochrome c release in mitochondria of human MCF7 cells incubated for 2 hrs by ELISA method (reference value: 347.8 +/- 14.5 ng); type: functional
[9] = Increase in adriamycin uptake in human K562/ADR cells at 0.5 uM after 2.5 hrs by fluorescence spectrophotometry; type: ADME, cell-based
Summary of the method: (§2)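 2 × 10^5 MCF-7/ADM or K562/ADM cells were co-incubated 2.5 h with ADM plus peptide, or with verapamil as comparator. After washing in cold PBS, cells were lysed in 0.75 M HCl/0.2% Triton X-100 in isopropanol. Lysate ADM fluorescence was measured by spectrofluorometry at ex 460/em 610 nm.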

[10] = Anticancer activity against human MCF7/ADR cells after 48 hrs by MTT assay; type: functional, cell-based; settings: NCI/ADR-RES; summary of the method: as §1
[11] = Anticancer activity against human K562/ADR cells after 48 hrs by MTT assay; type: functional, cell-based; summary of the method: as §1
MCF7 [12] = assay: Induction of cell membrane alteration in human MCF7 cells at 5 uM incubated for 30 mins by acridine orange/ethidium bromide double staining method; type: functional, cell-based
Summary of the method: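 MCF-7 cells were plated at 1 × 10^5/well and grown 24 h, then given peptide for 30 min. Cells were washed twice with PBS and stained 10 min in the dark with cold PBS containing acridine orange and ethidium bromide. Excess dye was washed off, then cells were imaged by fluorescence microscopy. Red EB staining marks membrane-compromised cells.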

MCF7 [13] = assay: Induction of cell membrane morphology changes in human MCF7 cells at 5 uM incubated for 30 mins by scanning electron microscopy; type: functional, cell-based
Summary of the method: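 MCF-7 cells were grown 24 h on coverslips at 1 × 10^5/well and exposed to peptide for 30 min. Cells were gently PBS-washed, fixed in 2.5% glutaraldehyde, and examined by scanning electron microscopy.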

[14] = Drug uptake in cytosol of human MCF7 cells at 5 uM incubated for 5 mins or 30 mins by fluorescein isothiocyanate labeling based fluorescence microscopy; type: ADME, cell-based
Summary of the method: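 MCF-7 cells were plated at 1 × 10^5/well and grown 24 h, then exposed to FITC-labeled peptides for 5 min or 30 min. Cells were washed three times with cold PBS, and intracellular fluorescence was imaged by fluorescence microscopy.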

MCF7 [15] = assay: Induction of mitochondrial membrane potential depolarization in human MCF7 cells at 5 uM incubated for 2 hrs by JC1 staining; type: functional, cell-based
Summary of the method: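 MCF-7 cells plated at 1 × 10^5 per well, grown 24 h, then exposed to peptide for 2 h. Mitochondrial membrane potential was assessed with a JC-1 mitochondrial membrane potential kit. Green (monomer) and red (J-aggregate) fluorescence were imaged, with merged orange taken as normal potential.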

MCF7 [16] = assay: Induction of cytochrome c release in human MCF7 cells at 5 uM incubated for 2 hrs by ELISA method (reference value: 364.2 +/- 20.5 ng); type: functional
MCF7 [17] = assay: Induction of cytochrome c release in extracellular region of human MCF7 cells at 5 uM incubated for 2 hrs by ELISA method (reference value: 15.7 +/- 0.77 ng); type: functional
MCF7 [18] = assay: Induction of cytochrome c release in cytoplasm of human MCF7 cells at 5 uM incubated for 2 hrs by ELISA method (reference value: 44.1 +/- 2.7 ng); type: functional
MCF7 [19] = assay: Induction of cytochrome c release in mitochondria of human MCF7 cells at 5 uM incubated for 2 hrs by ELISA method (reference value: 347.8 +/- 14.5 ng); type: functional
MCF7 [20] = assay: Antimigratory activity in human MCF7 cells assessed as inhibition of cell migration at 0.5 uM incubated for 48 hrs by wound healing assay; type: functional, cell-based
Summary of the method: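 MCF-7 cells were seeded at 2 × 10^5/well and grown 24 h to 90% confluence. A cell-free gap was scratched, and cells migrated in serum-free medium with peptide for 48 h. Wound closure was photographed at 0 h and 48 h.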

MCF7 [21] = assay: Antimigratory activity in human MCF7 cells assessed as inhibition of cell migration at 0.5 uM incubated for 48 hrs by transwell migration assay; type: functional, cell-based
Summary of the method: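 Transwell chambers with a porous membrane separating upper and lower compartments. 4 × 10^4 MCF-7 cells were placed in the upper chamber in peptide-containing medium and incubated 48 h. Cells that reached the lower membrane surface were counted.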

NCI/ADR-RES = assay: Potentiation of adriamycin-induced cytotoxicity against human MCF7/ADR cells at 0.5 uM after 48 hrs by MTT assay; type: functional, cell-based
Summary of the method: (§3)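 ADM-resistant MCF-7/ADM or K562/ADM cells, grown in RPMI1640 with 10% FBS at 37 °C and 5% CO2, were seeded at 1 × 10^4 per well and held 24 h. Fixed peptide was added, followed by graded ADM concentrations, for 48 h. MTT was then given for 4 h at 37 °C, formazan dissolved in DMSO and absorbance read at 570 nm. Verapamil served as positive control.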

K562/Adr = assay: Potentiation of adriamycin-induced cytotoxicity against human K562/ADR cells at 0.5 uM after 48 hrs by MTT assay; type: functional, cell-based; summary of the method: as §3
[22] = Increase in adriamycin uptake in human MCF7/ADR cells at 0.5 uM after 2.5 hrs by fluorescence microscopy; type: ADME, cell-based; settings: nci/adr-res
Summary of the method: (§4)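 2 × 10^5 MCF-7/ADM or K562/ADM cells were co-incubated 2.5 h with ADM plus peptide, or with verapamil as comparator. Cells were washed with cold PBS and ADM fluorescence was imaged by fluorescence microscopy.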

[23] = Increase in adriamycin uptake in human K562/ADR cells at 0.5 uM after 2.5 hrs by fluorescence microscopy; type: ADME, cell-based; summary of the method: as §4
[24] = Increase in adriamycin uptake in human MCF7/ADR cells at 0.5 uM after 2.5 hrs by fluorescence spectrophotometry; type: ADME, cell-based; settings: nci/adr-res; summary of the method: as §2

| Molecule | Retention_time [1] | IC50 (MCF7 [2]) | IC50 (K562) | IC50 [3] | Activity [4] | further results |
| --- | --- | --- | --- | --- | --- | --- |
| H-VKRFKKFFRKLKKEV-NH2 | 3.41 min | 38.9 µM | 36.6 µM | 104 µM | Non-toxic | – |
| O=c1[nH]cc(F)c(=O)[nH]1 [FLUOROURACIL] | – | 26.9 µM | 31.6 µM | 30.9 µM | – | Activity (MCF7 [5]): 357 ng; Activity (MCF7 [6]): 15.7 ng; Activity (MCF7 [7]): 49.6 ng; Activity (MCF7 [8]): 319.2 ng |
| H-VKRFKKFFRKLKKRV-NH2 | 3.13 min | 5.5 µM | 8.7 µM | 93.3 µM | Non-toxic | – |
| H-VKRFKKFFRKLKKAV-NH2 | 3.48 min | 8.9 µM | 8.6 µM | 87.1 µM | Non-toxic | – |
| H-VKRFKKFFRKLKKLV-NH2 | 3.84 min | 3.6 µM | 1.1 µM | 77.6 µM | Non-toxic | Activity [9]: Active; IC50 [10]: 4.4 µM; IC50 [11]: 3.3 µM; Activity (MCF7 [12]): Active; Activity (MCF7 [13]): Active; Drug uptake [14]: Active; Activity (MCF7 [15]): Active; Activity (MCF7 [16]): 354.8 ng; Activity (MCF7 [17]): 14.9 ng; Activity (MCF7 [18]): 59.9 ng; Activity (MCF7 [19]): 303.8 ng; inhibition (MCF7 [20]): Active; inhibition (MCF7 [21]): Active; Activity (NCI/ADR-RES): Active; Activity (K562/Adr): Active; Activity [22]: Active; Activity [23]: Active; Activity [24]: Active |
| H-VKRFKKFFRKLKKHV-NH2 | 3.28 min | 5 µM | 10.5 µM | 105 µM | Non-toxic | – |
| H-VKRFKKFFRKLKKGV-NH2 | 3.25 min | 15.8 µM | 14.8 µM | 107 µM | Non-toxic | – |
